Source: ChEMBL document CHEMBL1157208, “Synthesis and CNS depressant activity of some novel 3-[5-substituted 1,3,4-thiadiazole-2-yl]-2-styryl quinazoline-4(3H)-ones” (Eur J Med Chem, 2008)
Activity calls are given as the source filed them. The rule behind the calls is not given here.

How the values were obtained:
Mus musculus [1] = experiment: Neurotoxicity in mouse at 300 mg/kg, ip after 0.5 hrs by rotarod test; type: toxicity, organism-based; parameters: dose 300 mg/kg, route intraperitoneal; conditions: in vivo
In short: (§1)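 Mice dosed i.p. at 30, 100 and 300 mg/kg in PEG 400 were examined 0.5 and 4 h later on a rotorod. Animals were pre-trained on a 3.2 cm rod turning at 6 rpm. Neurotoxicity meant failing to keep equilibrium for at least 1 min in each of three trials. The value is the minimum dose affecting half or more of the animals.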

Mus musculus [2] = experiment: Anticonvulsant activity in ip dosed mouse assessed as inhibition of pentylenetetrazole-induced seizure after 4 hrs; type: functional
In short: (§2)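 Male albino mice (CF-1 or Swiss, 18–25 g) received compound suspended in polyethylene glycol 400, i.p., 0.01 ml/g, at 30, 100 and 300 mg/kg. Maximal electroshock and subcutaneous pentylenetetrazole seizure tests were run at 0.5 and 4 h by a previously reported procedure.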

Mus musculus [3] = experiment: Anticonvulsant activity in ip dosed mouse assessed as inhibition of maximal electroshock-induced seizures after 4 hrs; type: functional; in short: as §2
Mus musculus [4] = experiment: Anticonvulsant activity in ip dosed mouse assessed as inhibition of pentylenetetrazole-induced seizure after 0.5 hrs; type: functional; in short: as §2
Mus musculus [5] = experiment: Sedative-hypnotic effect in mouse assessed as decrease locomotor activity score at 100 mg/kg, ip after 0.5 hrs by actophotometer; type: functional; conditions: route intraperitoneal
In short: (§3)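 Locomotor activity in mice was read as a digital photocell score on an actophotometer. Baseline was taken 24 h before treatment, then at 30 min and 1 h after 100 mg/kg i.p. Controls received PEG 400. Percent decrease was calculated from the 1 h values. Results are mean ± SEM of six mice, compared with Student's t test.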

Mus musculus [6] = experiment: Neurotoxicity in mouse at 300 mg/kg, ip after 4 hrs by rotarod test; type: toxicity, organism-based; parameters: dose 300 mg/kg, route intraperitoneal; conditions: in vivo; in short: as §1
Mus musculus [7] = experiment: Sedative-hypnotic effect in mouse assessed as inhibition of locomotor activity at 100 mg/kg, ip by actophotometer; type: functional; conditions: route intraperitoneal; in short: as §3
Mus musculus [8] = experiment: Anticonvulsant activity in ip dosed mouse assessed as inhibition of maximal electroshock-induced seizures after 0.5 hrs; type: functional; in short: as §2
Mus musculus [9] = experiment: Sedative-hypnotic effect in mouse assessed as decrease locomotor activity score at 100 mg/kg, ip after 1 hr by actophotometer; type: functional; conditions: route intraperitoneal; in short: as §3
Mus musculus [10] = experiment: Anticonvulsant activity in mouse assessed as inhibition of maximal electroshock-induced seizures at 300 mg/kg, ip after 0.5 hrs; type: functional, organism-based; parameters: dose 300 mg/kg; in short: as §2
Mus musculus [11] = experiment: Anticonvulsant activity in mouse assessed as inhibition of pentylenetetrazole-induced seizure at 300 mg/kg, ip after 0.5 hrs; type: functional, organism-based; parameters: dose 300 mg/kg; in short: as §2
Mus musculus [12] = experiment: Neurotoxicity in ip dosed mouse after 0.5 hrs by rotarod test; type: toxicity, organism-based; conditions: in vivo; in short: as §1
Mus musculus [13] = experiment: Anticonvulsant activity in mouse assessed as inhibition of pentylenetetrazole-induced seizure at 300 mg/kg, ip after 4 hrs; type: functional, organism-based; parameters: dose 300 mg/kg; in short: as §2
Mus musculus [14] = experiment: Anticonvulsant activity in mouse assessed as inhibition of maximal electroshock-induced seizures at 300 mg/kg, ip after 4 hrs; type: functional, organism-based; parameters: dose 300 mg/kg; in short: as §2
Mus musculus [15] = experiment: Neurotoxicity in mouse assessed as loss of righting reflux at 100 mg/kg, ip after 0.5 hrs; type: toxicity, organism-based; parameters: dose 100 mg/kg, route intraperitoneal; conditions: in vivo

SMILES | Activity (Mus musculus [1]) | Activity (Mus musculus [2]) [mg/kg] | Activity (Mus musculus [3]) [mg/kg] | Activity (Mus musculus [4]) [mg/kg] | Activity (Mus musculus [5]) | Activity (Mus musculus [6]) | inhibition in vivo at 100 mg/kg (Mus musculus [7]) [%] | Activity (Mus musculus [8]) [mg/kg] | Activity (Mus musculus [9]) | Activity (Mus musculus [10]) | Activity (Mus musculus [11]) | Activity (Mus musculus [12]) [mg/kg] | Activity (Mus musculus [13]) | Activity (Mus musculus [14]) | Activity (Mus musculus [15])
O=c1c2ccccc2nc(/C=C/c2ccccc2)n1-c1nnc(-c2ccc(Cl)cc2)s1 | Not Active | 300 | 100 | 300 | 250.62 | Not Active | 68 | 100 | 132.04 |  |  |  |  |  | 
COc1ccc(/C=C/c2nc3ccccc3c(=O)n2-c2nnc(-c3ccc(Cl)cc3)s2)cc1 | Not Active | 300 | 300 |  | 306.98 | Not Active | 62 |  | 155.31 | inactive |  |  |  |  | 
COc1ccc(/C=C/c2nc3ccccc3c(=O)n2-c2nnc(-c3ccc(OC)cc3)s2)cc1 |  |  |  |  | 308.13 | Not Active | 59 |  | 180.3 | inactive | inactive | 300 | inactive | inactive | 
COc1ccc(/C=C/c2nc3ccccc3c(=O)n2-c2nnc(-c3ccc(C)cc3)s2)cc1 | Not Active |  |  | 300 | 315.46 | Not Active | 64 |  | 142.19 | inactive |  |  | inactive | inactive | 
CCCC(CCC)C(=O)[O-].[Na+] [VALPROATE SODIUM] | Not Active |  |  | 300 |  | Not Active |  |  |  | inactive |  |  | inactive | inactive | 
Cc1ccc(/C=C/c2nc3ccccc3c(=O)n2-c2nnc(/C=C/c3ccccc3)s2)cc1 | Not Active |  |  |  | 310.32 | Not Active | 67 |  | 123.32 | inactive | inactive |  | inactive | inactive | 
COc1ccc(/C=C/c2nc3ccccc3c(=O)n2-c2nnc(/C=C/c3ccccc3)s2)cc1 | Not Active |  |  |  | 362.37 | Not Active | 51 |  | 228.32 | inactive | inactive |  | inactive | inactive | 
Cc1ccc(/C=C/c2nc3ccccc3c(=O)n2-c2nnc(-c3ccccc3)s2)cc1 | Not Active |  |  |  | 353.52 | Not Active | 55 |  | 185.15 | inactive | inactive |  | inactive | inactive | 
COc1ccc(/C=C/c2nc3ccccc3c(=O)n2-c2nnc(-c3cccc(Cl)c3)s2)cc1 | Not Active |  | 300 |  | 292.39 | Not Active | 66 |  | 110.45 | inactive | inactive |  | inactive |  | 
CCC1(C)CC(=O)NC1=O (stereo not drawn) [ETHOSUXIMIDE] | Not Active |  |  | 300 |  | Not Active |  |  |  | inactive |  |  | inactive | inactive | 
Cc1ccc(/C=C/c2nc3ccccc3c(=O)n2-c2nnc(-c3cccc(Cl)c3)s2)cc1 | Not Active | 300 |  | 300 | 298.67 | Not Active | 65 |  | 128.94 | inactive |  |  |  | inactive | 
Cc1ccc(/C=C/c2nc3ccccc3c(=O)n2-c2nnc(-c3ccc(C)cc3)s2)cc1 | Not Active |  |  |  | 291.39 | Not Active | 71 |  | 92.2 | inactive | inactive |  | inactive | inactive | 
COc1ccc(-c2nnc(-n3c(/C=C/c4ccc(C)cc4)nc4ccccc4c3=O)s2)cc1 | Not Active |  |  |  | 272.19 | Not Active | 65 |  | 137.19 | inactive | inactive |  | inactive | inactive | 
Cc1ccc(/C=C/c2nc3ccccc3c(=O)n2-c2nnc(-c3ccc(Cl)cc3)s2)cc1 | Not Active |  | 300 |  | 373.56 | Not Active | 64 |  | 153.08 | inactive | inactive |  | inactive |  | 
COc1ccc(/C=C/c2nc3ccccc3c(=O)n2-c2nnc(-c3ccccc3)s2)cc1 |  |  |  |  | 419.24 | Not Active | 55 |  | 210.24 | inactive | inactive |  | inactive | inactive | Toxic
Cc1ccc(-c2nnc(-n3c(/C=C/c4ccccc4)nc4ccccc4c3=O)s2)cc1 | Not Active |  |  |  | 531 | Not Active |  |  | 467 | inactive | inactive |  | inactive | inactive | 
COc1ccc(-c2nnc(-n3c(/C=C/c4ccccc4)nc4ccccc4c3=O)s2)cc1 | Not Active |  |  |  | 381.82 | Not Active | 36 |  | 266.36 | inactive | inactive |  | inactive | inactive | 
O=c1c2ccccc2nc(/C=C/c2ccccc2)n1-c1nnc(/C=C/c2ccccc2)s1 |  |  |  |  | 372.87 | Not Active |  |  | 489.92 | inactive | inactive | 300 | inactive | inactive | 
